What was measured:
[1] = target: receptor tyrosine kinase IGFR (Homo sapiens, UniProt P08069); assay: Preliminary kinase screen, IGFR; format: biochemical; conditions: small panel of kinases
[2] = target: cytoplasmic tyrosine kinase Src (Homo sapiens, UniProt P12931); assay: Preliminary kinase screen, Src; format: biochemical; conditions: small panel of kinases
IKKβ = conditions: ref 22 (Kasinski et al.); cited from earlier work
AKT1 (PKB alpha) = AKT1 (PKB alpha) (Homo sapiens, UniProt P31749); assay: Z'-LYTE in vitro kinase assay, AKT1; format: biochemical; conditions: preliminary screen, small panel of kinases
AKT2 [3] = target: T1, AKT2 (Homo sapiens, UniProt P31751); assay: Z'-LYTE in vitro kinase assay, AKT2; format: biochemical; conditions: preliminary screen, small panel of kinases
IKBKB (IKKβ) = target: T2, IKBKB (IKKβ) (Homo sapiens, UniProt O14920); assay: Z'-LYTE in vitro kinase assay, IKKβ; format: biochemical; conditions: preliminary screen, small panel of kinases
T2 sequence (O14920 1-756): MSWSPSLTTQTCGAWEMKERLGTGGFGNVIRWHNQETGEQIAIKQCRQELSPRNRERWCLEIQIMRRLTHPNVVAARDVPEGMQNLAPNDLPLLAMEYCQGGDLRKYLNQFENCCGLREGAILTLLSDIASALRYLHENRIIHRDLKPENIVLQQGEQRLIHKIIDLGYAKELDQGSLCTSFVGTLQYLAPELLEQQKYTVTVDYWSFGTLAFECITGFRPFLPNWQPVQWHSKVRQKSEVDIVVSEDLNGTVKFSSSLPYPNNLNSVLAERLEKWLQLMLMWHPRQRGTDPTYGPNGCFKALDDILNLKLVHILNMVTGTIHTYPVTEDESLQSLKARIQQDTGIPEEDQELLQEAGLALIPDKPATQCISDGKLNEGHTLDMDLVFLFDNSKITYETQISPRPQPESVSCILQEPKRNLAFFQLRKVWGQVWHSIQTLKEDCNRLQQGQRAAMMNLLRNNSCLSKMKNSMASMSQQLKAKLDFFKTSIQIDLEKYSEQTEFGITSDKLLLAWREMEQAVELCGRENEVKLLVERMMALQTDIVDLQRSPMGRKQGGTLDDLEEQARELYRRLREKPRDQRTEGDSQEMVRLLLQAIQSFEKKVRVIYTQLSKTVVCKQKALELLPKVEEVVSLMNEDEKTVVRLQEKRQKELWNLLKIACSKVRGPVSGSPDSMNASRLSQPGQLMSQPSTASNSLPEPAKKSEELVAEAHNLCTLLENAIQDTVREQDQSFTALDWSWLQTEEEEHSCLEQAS

RAF1 = RAF1 (Homo sapiens, UniProt P04049, Y340D/Y341D); assay: Z'-LYTE RAF1; format: biochemical; conditions: preliminary screen, small panel of kinases
MEK1 = MEK1 (Homo sapiens, UniProt Q02750); assay: Z'-LYTE MAP2K1; format: biochemical; conditions: preliminary screen, small panel of kinases
NEK1 = target: T3, NEK1 (Homo sapiens, UniProt Q96PY6); assay: Z'-LYTE in vitro kinase assay, NEK1; format: biochemical; conditions: read-out: inhibition of NEK1
T3 sequence (Q96PY6 1-1258): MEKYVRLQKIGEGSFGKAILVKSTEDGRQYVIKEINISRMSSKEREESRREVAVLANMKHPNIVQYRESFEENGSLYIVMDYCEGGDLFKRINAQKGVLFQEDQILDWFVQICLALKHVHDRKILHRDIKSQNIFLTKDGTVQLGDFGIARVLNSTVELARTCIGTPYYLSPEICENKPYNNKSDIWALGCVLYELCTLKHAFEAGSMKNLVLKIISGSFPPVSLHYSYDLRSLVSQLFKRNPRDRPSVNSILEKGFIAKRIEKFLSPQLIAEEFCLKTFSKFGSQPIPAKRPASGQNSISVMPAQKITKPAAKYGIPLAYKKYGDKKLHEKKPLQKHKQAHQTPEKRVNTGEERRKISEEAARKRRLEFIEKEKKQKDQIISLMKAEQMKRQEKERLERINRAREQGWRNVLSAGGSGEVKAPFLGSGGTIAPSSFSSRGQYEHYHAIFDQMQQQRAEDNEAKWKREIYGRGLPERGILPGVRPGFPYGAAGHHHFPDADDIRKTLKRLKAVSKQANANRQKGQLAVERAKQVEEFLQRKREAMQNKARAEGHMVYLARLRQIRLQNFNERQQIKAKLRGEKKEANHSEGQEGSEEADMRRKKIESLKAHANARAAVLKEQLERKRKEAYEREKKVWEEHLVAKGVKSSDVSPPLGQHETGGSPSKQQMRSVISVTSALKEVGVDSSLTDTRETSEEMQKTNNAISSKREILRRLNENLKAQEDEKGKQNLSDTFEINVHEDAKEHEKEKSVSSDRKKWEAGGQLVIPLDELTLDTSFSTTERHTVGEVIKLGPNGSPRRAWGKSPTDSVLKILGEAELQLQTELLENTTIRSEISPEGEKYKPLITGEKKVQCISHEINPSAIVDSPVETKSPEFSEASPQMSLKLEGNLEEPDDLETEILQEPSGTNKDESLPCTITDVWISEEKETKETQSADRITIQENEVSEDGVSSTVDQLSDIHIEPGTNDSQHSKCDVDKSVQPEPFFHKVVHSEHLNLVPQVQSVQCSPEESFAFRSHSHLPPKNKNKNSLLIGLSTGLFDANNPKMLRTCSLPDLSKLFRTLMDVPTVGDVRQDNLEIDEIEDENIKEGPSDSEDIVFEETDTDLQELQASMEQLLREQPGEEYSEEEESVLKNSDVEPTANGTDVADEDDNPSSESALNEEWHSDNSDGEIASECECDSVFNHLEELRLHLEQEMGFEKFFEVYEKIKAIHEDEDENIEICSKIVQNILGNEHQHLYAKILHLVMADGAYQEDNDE

KDR (VEGFR2) = KDR (VEGFR2) (Homo sapiens, UniProt P35968); assay: Z'-LYTE in vitro kinase assay, KDR; format: biochemical; conditions: read-out: inhibition of KDR
CHEK1 = target: T4, CHEK1 (Homo sapiens, UniProt O14757); assay: Kinase profile screen at 5 μM, CHEK1; format: biochemical; conditions: read-out: inhibition of CHEK1
T4 sequence (O14757 1-476): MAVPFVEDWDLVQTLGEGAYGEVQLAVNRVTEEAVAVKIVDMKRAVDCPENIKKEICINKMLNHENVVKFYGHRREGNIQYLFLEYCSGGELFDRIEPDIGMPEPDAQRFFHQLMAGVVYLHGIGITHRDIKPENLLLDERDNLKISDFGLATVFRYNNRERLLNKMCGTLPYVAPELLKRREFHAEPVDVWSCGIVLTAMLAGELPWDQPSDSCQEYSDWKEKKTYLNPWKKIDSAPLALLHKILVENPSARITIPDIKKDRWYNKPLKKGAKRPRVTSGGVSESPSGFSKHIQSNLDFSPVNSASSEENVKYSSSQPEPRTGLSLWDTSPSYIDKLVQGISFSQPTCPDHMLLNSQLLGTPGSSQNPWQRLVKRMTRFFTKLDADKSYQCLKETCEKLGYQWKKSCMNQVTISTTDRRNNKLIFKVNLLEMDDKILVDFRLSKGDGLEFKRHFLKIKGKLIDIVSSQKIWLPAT
Method in brief: (§1)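 Most kinases used the Z'Lyte read-out: a FRET-labelled peptide, protease development, and coumarin/fluorescein emission ratio. Some used Adapta (ADP TR-FRET) or a kinase cascade. Protease- and fluorescence-interference control wells were included. Values above 100% or below 0% were taken as maximal or no inhibition.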

PRKCβ1 = PRKCβ1 (Homo sapiens, UniProt P05771); assay: Kinase profile screen at 5 μM, PRKCβ1; format: biochemical; conditions: read-out: inhibition of PRKCβ1
Method in brief: as §1

PIM1 = PIM1 (Homo sapiens, UniProt P11309); assay: Kinase profile screen at 5 μM, PIM1; format: biochemical; conditions: read-out: inhibition of PIM1
Method in brief: as §1

IRAK4 = target: T5, IRAK4 (Homo sapiens, UniProt Q9NWZ3); assay: Kinase profile screen at 5 μM, IRAK4; format: biochemical; conditions: read-out: inhibition of IRAK4
T5 sequence (Q9NWZ3 1-460): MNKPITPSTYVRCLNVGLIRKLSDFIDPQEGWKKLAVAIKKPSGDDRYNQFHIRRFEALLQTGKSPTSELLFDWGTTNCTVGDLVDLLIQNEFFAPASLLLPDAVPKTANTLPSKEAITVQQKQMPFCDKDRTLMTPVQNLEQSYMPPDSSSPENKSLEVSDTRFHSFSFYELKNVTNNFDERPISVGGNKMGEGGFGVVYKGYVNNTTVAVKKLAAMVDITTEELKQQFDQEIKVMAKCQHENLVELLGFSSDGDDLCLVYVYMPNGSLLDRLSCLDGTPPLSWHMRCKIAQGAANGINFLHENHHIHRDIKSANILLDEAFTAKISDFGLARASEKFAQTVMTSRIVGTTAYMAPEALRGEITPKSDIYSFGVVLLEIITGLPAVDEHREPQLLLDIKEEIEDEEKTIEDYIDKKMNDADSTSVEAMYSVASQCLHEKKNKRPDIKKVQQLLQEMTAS
Method in brief: as §1

CDK7 = CDK7 (Homo sapiens, UniProt P50613); assay: Kinase profile screen at 5 μM, CDK7; format: biochemical; conditions: read-out: inhibition of CDK7
Method in brief: as §1

ACVR1B = target: T6, ACVR1B (Homo sapiens, UniProt P36896); assay: Kinase profile screen at 5 μM, ACVR1B; format: biochemical; conditions: read-out: inhibition of ACVR1B
T6 sequence (P36896 24-505): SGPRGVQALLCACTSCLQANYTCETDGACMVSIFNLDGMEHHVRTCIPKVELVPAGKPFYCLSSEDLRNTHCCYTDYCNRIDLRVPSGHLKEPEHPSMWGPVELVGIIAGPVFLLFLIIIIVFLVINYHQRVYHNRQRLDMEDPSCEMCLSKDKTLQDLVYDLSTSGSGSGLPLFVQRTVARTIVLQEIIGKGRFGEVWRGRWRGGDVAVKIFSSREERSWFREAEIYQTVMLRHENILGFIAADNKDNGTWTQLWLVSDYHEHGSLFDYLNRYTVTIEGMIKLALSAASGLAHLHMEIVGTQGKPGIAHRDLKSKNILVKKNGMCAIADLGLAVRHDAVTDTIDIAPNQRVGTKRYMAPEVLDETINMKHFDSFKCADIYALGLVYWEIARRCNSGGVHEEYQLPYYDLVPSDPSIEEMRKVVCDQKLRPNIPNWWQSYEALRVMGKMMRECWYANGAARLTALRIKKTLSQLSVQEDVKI
Method in brief: as §1

CDK2 = CDK2 (Homo sapiens, UniProt P24941); assay: Kinase profile screen at 5 μM, CDK2; format: biochemical; conditions: read-out: inhibition of CDK2
Method in brief: as §1

EGFR = EGFR (Homo sapiens, UniProt P00533); assay: Kinase profile screen at 5 μM, EGFR; format: biochemical; conditions: read-out: inhibition of EGFR
Method in brief: as §1

AKT2 [4] = target: T1, AKT2; assay: ADP Quest enzyme kinetics, Michaelis-Menten global analysis; format: biochemical; conditions: varying ATP and inhibitor concentrations
Method in brief: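 Purified recombinant human AKT2 with Crosstide peptide substrate; reactions run 10-90 min using fresh samples at varying ATP and inhibitor concentrations. ADP Quest enzyme-coupled fluorescence gave total ADP, and rates came from ADP formed over time. Rates were fitted by global non-linear regression to Michaelis-Menten competitive (shared Ki and Vmax) and mixed (shared Ki, α) models, with Ki and Vmax >0.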

panel of 50 kinases = assay: Kinase profile screen, 50-kinase panel; format: biochemical; conditions: 5 μM, of fifty kinases tested
Method in brief: as §1

[5] = cited from earlier work

Chain of cytoplasmic tyrosine kinase Src (P12931 whole entry): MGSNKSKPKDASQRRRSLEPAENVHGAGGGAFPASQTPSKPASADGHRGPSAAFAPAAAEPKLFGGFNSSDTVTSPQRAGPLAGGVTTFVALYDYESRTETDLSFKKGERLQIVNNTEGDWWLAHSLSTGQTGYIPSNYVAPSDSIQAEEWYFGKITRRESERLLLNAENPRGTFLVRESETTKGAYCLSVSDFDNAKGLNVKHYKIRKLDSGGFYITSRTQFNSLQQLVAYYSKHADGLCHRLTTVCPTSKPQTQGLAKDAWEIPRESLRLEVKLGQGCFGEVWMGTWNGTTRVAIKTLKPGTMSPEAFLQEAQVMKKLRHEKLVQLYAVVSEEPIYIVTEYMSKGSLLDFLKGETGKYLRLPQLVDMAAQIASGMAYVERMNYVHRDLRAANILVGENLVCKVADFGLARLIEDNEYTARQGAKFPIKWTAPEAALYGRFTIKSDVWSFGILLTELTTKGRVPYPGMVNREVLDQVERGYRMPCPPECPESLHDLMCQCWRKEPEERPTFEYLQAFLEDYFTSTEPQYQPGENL
T1 sequence (P31751 whole entry): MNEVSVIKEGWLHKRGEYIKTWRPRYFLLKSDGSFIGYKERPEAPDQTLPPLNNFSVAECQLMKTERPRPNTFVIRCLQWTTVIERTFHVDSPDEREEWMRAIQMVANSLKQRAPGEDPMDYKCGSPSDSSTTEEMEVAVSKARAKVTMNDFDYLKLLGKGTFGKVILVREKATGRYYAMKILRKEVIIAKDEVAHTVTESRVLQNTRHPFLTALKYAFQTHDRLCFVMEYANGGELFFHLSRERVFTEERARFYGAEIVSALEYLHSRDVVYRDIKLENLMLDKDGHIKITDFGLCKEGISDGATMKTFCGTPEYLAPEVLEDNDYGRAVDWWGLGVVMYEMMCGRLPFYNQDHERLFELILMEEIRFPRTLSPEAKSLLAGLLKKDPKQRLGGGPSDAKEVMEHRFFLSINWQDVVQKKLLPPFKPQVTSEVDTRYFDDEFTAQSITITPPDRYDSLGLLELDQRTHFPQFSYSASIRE
Chain of receptor tyrosine kinase IGFR (P08069 31-1367): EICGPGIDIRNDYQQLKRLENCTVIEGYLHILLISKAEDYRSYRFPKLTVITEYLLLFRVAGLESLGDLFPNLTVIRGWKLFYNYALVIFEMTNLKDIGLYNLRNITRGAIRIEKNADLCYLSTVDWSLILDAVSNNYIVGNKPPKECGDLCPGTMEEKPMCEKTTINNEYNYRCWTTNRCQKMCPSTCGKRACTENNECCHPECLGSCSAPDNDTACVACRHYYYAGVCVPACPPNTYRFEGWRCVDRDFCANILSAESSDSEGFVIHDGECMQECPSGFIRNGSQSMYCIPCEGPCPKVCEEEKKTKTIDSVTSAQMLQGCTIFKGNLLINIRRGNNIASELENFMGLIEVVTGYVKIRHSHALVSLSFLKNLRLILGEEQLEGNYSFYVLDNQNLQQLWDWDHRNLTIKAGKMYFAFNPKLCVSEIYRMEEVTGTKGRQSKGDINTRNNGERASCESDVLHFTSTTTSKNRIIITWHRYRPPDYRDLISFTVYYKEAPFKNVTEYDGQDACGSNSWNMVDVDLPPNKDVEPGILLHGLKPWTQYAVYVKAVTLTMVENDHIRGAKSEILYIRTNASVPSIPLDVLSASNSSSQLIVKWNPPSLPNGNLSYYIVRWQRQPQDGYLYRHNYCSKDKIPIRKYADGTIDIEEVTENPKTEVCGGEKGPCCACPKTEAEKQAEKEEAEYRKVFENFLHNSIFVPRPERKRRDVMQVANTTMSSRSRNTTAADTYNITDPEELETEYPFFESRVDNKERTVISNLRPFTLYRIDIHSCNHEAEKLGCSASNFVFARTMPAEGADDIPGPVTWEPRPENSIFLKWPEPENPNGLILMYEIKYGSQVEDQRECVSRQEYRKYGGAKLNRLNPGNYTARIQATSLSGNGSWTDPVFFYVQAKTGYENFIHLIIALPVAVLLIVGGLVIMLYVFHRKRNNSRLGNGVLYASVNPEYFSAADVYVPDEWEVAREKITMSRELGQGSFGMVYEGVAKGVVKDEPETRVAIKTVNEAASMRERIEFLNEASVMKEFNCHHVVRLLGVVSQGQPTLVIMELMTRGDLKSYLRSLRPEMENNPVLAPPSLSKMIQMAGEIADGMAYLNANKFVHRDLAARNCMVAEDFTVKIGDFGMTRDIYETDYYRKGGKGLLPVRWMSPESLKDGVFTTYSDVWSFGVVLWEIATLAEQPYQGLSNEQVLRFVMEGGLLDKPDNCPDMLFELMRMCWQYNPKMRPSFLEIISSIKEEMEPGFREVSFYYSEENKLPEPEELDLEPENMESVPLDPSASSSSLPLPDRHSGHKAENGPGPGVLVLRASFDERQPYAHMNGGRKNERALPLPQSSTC
Chain of RAF1 (P04049 306-648 Y340D/Y341D limits assumed): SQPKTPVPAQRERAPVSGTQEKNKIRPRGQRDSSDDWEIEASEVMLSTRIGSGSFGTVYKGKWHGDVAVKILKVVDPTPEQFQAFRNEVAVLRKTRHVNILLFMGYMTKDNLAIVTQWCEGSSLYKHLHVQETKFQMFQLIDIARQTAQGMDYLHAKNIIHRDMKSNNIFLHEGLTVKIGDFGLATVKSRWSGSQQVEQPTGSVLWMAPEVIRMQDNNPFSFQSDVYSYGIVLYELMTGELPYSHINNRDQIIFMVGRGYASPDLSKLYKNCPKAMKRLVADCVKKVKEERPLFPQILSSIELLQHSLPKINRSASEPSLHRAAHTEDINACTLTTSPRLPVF
Chain of KDR (VEGFR2) (P35968 20-1356): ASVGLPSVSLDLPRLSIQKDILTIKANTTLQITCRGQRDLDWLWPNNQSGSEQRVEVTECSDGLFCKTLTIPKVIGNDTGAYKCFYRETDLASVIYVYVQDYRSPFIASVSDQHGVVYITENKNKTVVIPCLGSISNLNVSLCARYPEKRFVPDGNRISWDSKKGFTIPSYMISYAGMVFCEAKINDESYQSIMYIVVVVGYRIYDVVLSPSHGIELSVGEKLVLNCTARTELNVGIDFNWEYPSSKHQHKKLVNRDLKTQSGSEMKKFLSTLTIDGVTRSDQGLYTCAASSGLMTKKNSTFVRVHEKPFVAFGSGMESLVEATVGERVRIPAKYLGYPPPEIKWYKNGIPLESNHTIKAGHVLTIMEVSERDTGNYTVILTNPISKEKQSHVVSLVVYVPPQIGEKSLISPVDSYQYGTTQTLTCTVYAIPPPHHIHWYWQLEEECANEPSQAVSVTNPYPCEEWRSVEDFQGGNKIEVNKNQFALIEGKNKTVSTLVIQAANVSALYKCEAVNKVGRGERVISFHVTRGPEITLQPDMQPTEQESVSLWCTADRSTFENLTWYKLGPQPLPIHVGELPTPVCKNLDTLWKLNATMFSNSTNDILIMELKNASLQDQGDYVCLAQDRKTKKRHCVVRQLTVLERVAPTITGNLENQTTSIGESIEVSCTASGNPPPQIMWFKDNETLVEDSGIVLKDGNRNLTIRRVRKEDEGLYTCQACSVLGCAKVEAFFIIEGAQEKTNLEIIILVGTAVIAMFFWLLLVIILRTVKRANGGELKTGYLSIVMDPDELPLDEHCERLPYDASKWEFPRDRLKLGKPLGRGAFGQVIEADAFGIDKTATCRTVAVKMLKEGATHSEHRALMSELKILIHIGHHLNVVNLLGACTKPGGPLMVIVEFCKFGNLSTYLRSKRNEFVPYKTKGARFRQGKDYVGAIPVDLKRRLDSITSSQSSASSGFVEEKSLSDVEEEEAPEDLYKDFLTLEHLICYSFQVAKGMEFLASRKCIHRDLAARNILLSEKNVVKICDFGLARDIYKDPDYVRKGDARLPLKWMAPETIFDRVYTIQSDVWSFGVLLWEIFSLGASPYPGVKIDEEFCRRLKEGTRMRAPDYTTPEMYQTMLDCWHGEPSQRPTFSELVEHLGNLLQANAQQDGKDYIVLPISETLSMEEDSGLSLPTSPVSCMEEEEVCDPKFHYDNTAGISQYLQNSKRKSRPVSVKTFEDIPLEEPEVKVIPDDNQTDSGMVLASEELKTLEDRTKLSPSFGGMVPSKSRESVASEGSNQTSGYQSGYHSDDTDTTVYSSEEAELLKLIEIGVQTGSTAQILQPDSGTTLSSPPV
Chain of CDK7 (P50613 whole entry, species assumed): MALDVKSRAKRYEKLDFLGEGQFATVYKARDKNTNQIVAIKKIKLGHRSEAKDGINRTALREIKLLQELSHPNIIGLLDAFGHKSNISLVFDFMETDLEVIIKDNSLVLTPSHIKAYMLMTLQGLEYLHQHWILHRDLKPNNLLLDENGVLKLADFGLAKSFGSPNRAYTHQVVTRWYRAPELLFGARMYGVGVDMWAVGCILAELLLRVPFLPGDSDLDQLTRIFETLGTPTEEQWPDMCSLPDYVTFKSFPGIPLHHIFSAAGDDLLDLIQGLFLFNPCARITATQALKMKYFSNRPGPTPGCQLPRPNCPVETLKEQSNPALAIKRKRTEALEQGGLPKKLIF
Chain of CDK7 (P51946 whole entry partner, species assumed): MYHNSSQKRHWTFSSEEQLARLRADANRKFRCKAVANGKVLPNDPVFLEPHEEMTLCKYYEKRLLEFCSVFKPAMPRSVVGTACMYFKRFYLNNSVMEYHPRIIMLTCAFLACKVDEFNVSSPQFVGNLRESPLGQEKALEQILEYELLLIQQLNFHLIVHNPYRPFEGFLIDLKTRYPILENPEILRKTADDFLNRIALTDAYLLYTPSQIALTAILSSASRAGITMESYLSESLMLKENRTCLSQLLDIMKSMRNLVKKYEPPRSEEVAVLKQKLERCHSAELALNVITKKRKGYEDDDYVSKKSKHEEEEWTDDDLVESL
Chain of CDK7 (P51948 whole entry partner, species assumed): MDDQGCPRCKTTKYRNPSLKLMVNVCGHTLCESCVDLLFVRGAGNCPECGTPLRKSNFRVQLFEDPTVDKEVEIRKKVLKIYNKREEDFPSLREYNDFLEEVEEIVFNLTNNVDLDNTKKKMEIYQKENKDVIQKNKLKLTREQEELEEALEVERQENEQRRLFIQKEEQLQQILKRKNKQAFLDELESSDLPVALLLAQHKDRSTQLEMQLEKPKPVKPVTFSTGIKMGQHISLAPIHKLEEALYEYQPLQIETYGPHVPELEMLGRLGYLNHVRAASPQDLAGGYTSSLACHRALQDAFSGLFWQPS

O=C1/C(=C/c2ccccc2F)CNC/C1=C\c1ccccc1F [Compound 3, 3,5-bis(2-flurobenzylidene)piperidin-4-one]
inhibition of IGFR [1]: no measurable inhibition | inhibition of Src [2]: weak effect | mechanism of IKKβ blockade (IKKβ): mixed mechanism

O=C1/C(=C/c2ccccn2)CNC/C1=C\c1ccccn1 [Compound 4, 3,5-Bis(2-pyridinylmethylidene)-4-piperidone]
inhibition of AKT1 (AKT1 (PKB alpha)): significantly increased blocking action | inhibition of AKT2 (AKT2 [3]): significantly increased blocking action | inhibition of IKKβ (IKBKB (IKKβ)): moderate inhibition | inhibition of RAF1 (RAF1): moderate inhibition | inhibition of MEK1 (MEK1): moderate inhibition | inhibition at 5 µM (NEK1): ≥ 85% | inhibition at 5 µM (KDR (VEGFR2)): ≥ 85% | inhibition of IGFR [1]: no measurable inhibition | inhibition of Src [2]: weak effect | inhibition at 5 µM (CHEK1): ≥ 85% | inhibition at 5 µM (PRKCβ1): ≥ 85% | inhibition at 5 µM (PIM1): ≤ 10% | inhibition at 5 µM (IRAK4): ≤ 10% | inhibition at 5 µM (CDK7): ≤ 10% | inhibition at 5 µM (ACVR1B): ≤ 10% | inhibition at 5 µM (CDK2): ≤ 10% | inhibition at 5 µM (EGFR): ≤ 10% | α (mixed-model parameter, global analysis of Michaelis-Menten graph) (AKT2 [4]): 31 | number of kinases inhibited at ≤40% (panel of 50 kinases): 28 | number of kinases with 40-80% inhibition (modestly blocked) (panel of 50 kinases): twelve | kinase suppression by comparison with curcumin [5]: ≥ 10 fold
